# TNF death inh: blocks TNF-alpha induced death of Jurkat FADD-/- cells. activation (protection from cell death), % at 10 µM. AID 463075. 0.068% of 220,000 active. Jurkat FADD-/- TNF necroptosis rescue, ATP luminescence, 24 h; 0 = TNF only, 100 = no-TNF cells;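 active means activation, meaning protection from cell death, of at least 50% relative to plate controls; inactive means activation below 50%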;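 further: necroptosis triggered by 40 ng/mL TNF-alpha added together with compound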
# Beta2AR agonist: human beta-2 adrenergic receptor agonism by FAP; response, % (concentration not given with the values); 0.43% of 340,000 active; Am2.2-beta2AR cells, FAP receptor internalization, flow cytometry;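 active means response above a set limit, near 3 SD of response in nonfluorescent compounds, cut at about 42% in these data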
# Target sequence (P07550 whole entry, looked up): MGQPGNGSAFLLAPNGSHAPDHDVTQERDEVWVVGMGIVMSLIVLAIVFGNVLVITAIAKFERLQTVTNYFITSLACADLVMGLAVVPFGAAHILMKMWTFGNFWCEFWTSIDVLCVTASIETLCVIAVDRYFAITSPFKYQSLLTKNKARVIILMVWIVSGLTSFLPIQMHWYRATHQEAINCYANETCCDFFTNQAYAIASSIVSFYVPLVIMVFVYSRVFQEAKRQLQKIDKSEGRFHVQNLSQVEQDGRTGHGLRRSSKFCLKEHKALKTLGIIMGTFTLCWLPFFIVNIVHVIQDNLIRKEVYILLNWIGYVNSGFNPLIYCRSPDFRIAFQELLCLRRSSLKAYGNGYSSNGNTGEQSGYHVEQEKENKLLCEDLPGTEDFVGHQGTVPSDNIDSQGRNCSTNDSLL
# L929 necroptosis: blocks zVAD induced death of L929 cells; L929 zVAD necroptosis rescue, ATP luminescence, 24 h; with zVAD 60 µM; viability rescue, % at 10 µM; 0.38% of 220,000 active; AID 1377;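 active means activation, scaled between plate controls, above about 75%, limit read from the data; inactive means activation under that limit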;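 further: 0% = zVAD with DMSO and 100% = DMSO alone without zVAD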
# Dynein cargo inh: blocks dynein driven cargo transport along microtubules. 0.47% of 220,000 active. 3617.4 mouse cells, GR-EGFP nuclear translocation imaging; test concentration mostly 20 µM; stimulated with dexamethasone, 1 µM; stronger effect = lower value. z-score, hits read low;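 active means plate z-score of nuclear minus cytoplasmic receptor signal below a set negative limit, without overly bright fluorescence or cell loss, cut at about -3.5 in these data, passing the limit was not always enough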;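 further: z-score of nuclear minus cytoplasmic ring GR-EGFP intensity difference per well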
#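 Buffer or medium: Induction medium lacking tetracycline, stripped serum | Also added: Dexamethasone agonist, 1.0 µM final, for 30 min | Timing: 48 h induction, 1 h compound, 30 min dex at 37 °C | Detection: Formaldehyde fixation, Hoechst nuclear stain, 10x automated fluorescence imaging | Measure: Nuclear versus cytoplasmic GR-EGFP signal, averaged per well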
# Mdm2 ligase inh: blocks human Mdm2 ubiquitin ligase activity; 0.11% of 210,000 active; signal enhancement, % at 5 µM; Q00987; cell-based MDM2 ubiquitination luciferase reporter, 2 h; 0 = plate control, 100 = twice control, blank-subtracted;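 active means signal enhancement of 30% or more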;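 further: luminescence tracks abundance of the self-degrading MDM2-luciferase fusion protein; higher signal means inhibition of MDM2 E3 ligase activity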
#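 Material: stable MDM2–luciferase fusion reporter cells / Quantity: 2000 cells/well / Dosing: single 5 µM compound dose, 0.2% final DMSO / Buffer or medium: DMEM / Schedule: 4 h cell settling then 2 h compound exposure, 37 °C / Detection: luminescence with SteadyLite reagent, 15 min at room temperature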
# Dynein confirm: dynein cargo transport inhibition, confirmation. shares compounds with Dynein cargo inh. 3617.4 GR-EGFP nuclear translocation imaging, dexamethasone-induced. calls only at 20 µM. 69% of 1,000 active. AID 463116;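 active means inhibition of receptor movement into the nucleus at or above a set limit in both runs, with normal cell brightness and cell count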;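 further: dexamethasone at 1 µM final in well for 30 min; nuclear minus cytoplasmic GR-EGFP mean intensity difference in channel 2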
# Active calls of the source: *; i = inactive; / = no result given; + = active, no number. Rows were chosen to be rich in hits. Some 0.97% of all compounds tested hit in one or more screens of this group.
SMILES,TNF death inh,Beta2AR agonist,L929 necroptosis,Dynein cargo inh,Mdm2 ligase inh,Dynein confirm
COc1ccc(OC)c(C2CC(=O)Nc3n[nH]c(-c4ccccc4)c32)c1 (stereo unspecified),-3,6,0,0.51,6,/
COc1cc(OC)c2c(O)c3c(c(-c4c5c(c(O)c6c(OC)cc(OC)cc46)CO[C@@H](C)[C@H]5O)c2c1)[C@H](O)[C@H](C)OC3,-1,11,0,-4.5*,-12,+
COc1ccc(C)cc1NC(=O)C1CCCN(S(=O)(=O)c2ccc3c(c2)CCCN3C(C)=O)C1 (stereo unspecified),/,-2,/,/,/,/
O=C(/C=C/c1ccco1)Nc1ccccc1N1CCCC1,1,3,2,-3.6*,-1,i
Cc1ccc(-c2nnc(Sc3nc4ccccc4o3)c3ccccc23)cc1,-19,36,2,-4.1*,-1,+
Cc1cccc(OCCCC(=O)Nc2nccs2)c1C,2,-2,0,-1.3,/,/
COc1ccc(N=C2S/C(=C\c3ccc(N4CCOCC4)o3)C(=O)N2CCc2c[nH]c3ccccc23)cc1,-15,-499,35,-9.1,-6,+
Cc1c(C#N)c(NC(=O)CCl)n(Cc2cccs2)c1C,-11,13,5,-5.2*,-19,+
O=C(NC(=S)Nc1nc2c(s1)CSc1ccccc1-2)c1ccccc1,-6,1,0,-3.5*,-29,i
O=Cc1s/c(=N\S(=O)(=O)c2ccccc2)n(CCCCl)c1Cl,19,104*,6,-5.7*,29,+
Cc1cccc(N(C)S(=O)(=O)c2ccc(-c3cnc(C4CC4)o3)cc2)c1,/,23,/,/,/,/
COc1ccc(C(=O)n2nc(-c3ccco3)nc2SC)cc1OC,-11,4,0,-4*,-29,i
CCN(C(=O)c1coc(=O)c(Br)c1)c1ccc2c(c1)OCO2,-10,7,-1,-4.8*,-10,+
CCN(CC)C(=O)c1ccc(-c2nnc(Nc3ccc(C(=O)N(C)C)cc3)c3ccccc23)cc1,/,9,/,/,/,/
Cn1c(=S)oc2ccccc21,0,-9,0,-0.81,4,/
N#C/C(=C/c1ccc(N2CCCCCC2)o1)c1ccc(Cl)cc1,-6,-918,1,-6.1,/,i
CCN(CC)CCCNC(=O)c1ccc2c(Cl)c3c(nc2c1)CCCC3,-3,11,-1,-3.9*,-25,+
O=C(c1ccccc1Cl)N1CCN(c2ccccn2)CC1,-2,1,0,-0.016,-11,/
CCCCC(=O)N1C/C=C\[C@H](c2ccc(OC)cc2)N(Cc2ccc(F)cc2)C(=O)[C@@H]1C,/,-1,/,/,/,/
COc1ccc(Br)cc1C(=O)Nc1ccc(C(=O)O)cc1,0,2,-1,0.24,-6,/
CCOC(=O)C1CCN(C(=O)Nc2ccc3nc(-c4ccco4)c(-c4ccco4)nc3c2)CC1,-8,20,0,-4.5*,-7,i
COc1ccc(Cl)cc1NC(=O)CN1C(=O)CC(C)S(=O)(=O)c2ccccc21 (stereo unspecified),0,-2,1,0.12,-17,/
CCOc1ccc(C(=O)/C=C/c2cc(OC)c(OC)c(OC)c2)cc1,-5,11,61,-4.2*,-13,+
Cc1cccc(C2=NC(C(F)(F)F)(C(F)(F)F)c3c(n(-c4ccc(F)cc4)c(=O)[nH]c3=O)N2)c1,0,5,1,-3.7*,-2,i
Cc1cc(Oc2ccccc2F)nc(NCc2ccccc2)n1,-1,-4,0,-0.75,13,/
CCOc1ccc2nc(SC3CC(=O)N(c4ccc(OC)cc4OC)C3=O)sc2c1 (stereo unspecified),-12,1,-1,-4.9*,-9,+
COc1ccc(CCNC(=O)CCCCCNc2nc(=S)[nH]c3ccccc23)cc1OC,2,-12,0,-0.36,19,/
N#C/C(=C\c1cccs1)C(=O)c1ccccc1Cl,-12,54*,0,-4.9*,-21,+

# Screening results: PubChem, several laboratories
